Measurements taken from publication PMC8109618 (Bioorganic & medicinal chemistry, 2020).

What was measured:
hFXIa–DEGR = hFXIa–DEGR (Homo sapiens, UniProt P03951); assay: Fluorescence titration of active site dansylated hFXIa; assay type: binding
hFXIa [1] = target: T1, hFXIa (Homo sapiens, UniProt P03951); assay: Direct inhibition of hFXIa, chromogenic substrate; assay type: biochemical; conditions: for selectivity for hFXIa over FXa and trypsin: based on inhibition at >200 μM
hFXIa [2] = target: T1, hFXIa; assay type: biochemical
How it was run: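 Human plasma FXIa. The initial rate of S-2366 ([…]) hydrolysis was taken from the linear A405 rise, with under 10% substrate consumed. S-2366 was varied from 0.03 to 2 mM at a fixed test compound concentration. Buffer was 50 mM Tris-HCl pH 7.4 with 150 mM NaCl, 0.1% PEG8000 and 0.02% Tween80, at 37 °C. KM and VMAX came from a nonlinear hyperbolic Michaelis–Menten fit.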

hFXIa [3] = target: T1, hFXIa; assay: Analytical ultracentrifugation of hFXIa–inhibitor complex; conditions: 100 μM inhibitor, 20 °C; dimeric form, same as hFXIa alone
FXa = FXa (Homo sapiens, UniProt P00742); assay: Direct inhibition of FXa, chromogenic substrate; assay type: biochemical; conditions: not shown
FXa, sequence (P00742 235-488 limits assumed): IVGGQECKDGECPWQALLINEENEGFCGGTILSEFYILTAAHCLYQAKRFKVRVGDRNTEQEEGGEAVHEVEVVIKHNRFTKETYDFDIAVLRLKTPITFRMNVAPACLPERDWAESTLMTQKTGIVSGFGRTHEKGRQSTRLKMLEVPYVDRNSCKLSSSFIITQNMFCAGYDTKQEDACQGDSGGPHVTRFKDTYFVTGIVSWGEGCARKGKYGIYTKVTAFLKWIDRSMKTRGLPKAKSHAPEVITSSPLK
FXa, sequence (P00742 41-179 partner limits assumed): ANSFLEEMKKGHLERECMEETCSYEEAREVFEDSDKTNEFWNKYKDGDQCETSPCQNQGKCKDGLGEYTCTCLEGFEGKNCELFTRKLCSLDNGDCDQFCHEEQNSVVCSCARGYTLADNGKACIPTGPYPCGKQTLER
How it was run: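 Human plasma FXa was held as stock in 20 mM Tris-HCl, pH 7.4, 100 mM NaCl, 2.5 mM CaCl2, 0.1% PEG8000, 0.02% Tween80. […] Percent inhibition came from the ratio of proteolytic activity with versus without test compound.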

trypsin = target: T2, trypsin (Bos taurus, UniProt P00760); assay: Direct inhibition of trypsin, chromogenic substrate; assay type: biochemical, bovine; conditions: not shown
T2 sequence (P00760 24-246): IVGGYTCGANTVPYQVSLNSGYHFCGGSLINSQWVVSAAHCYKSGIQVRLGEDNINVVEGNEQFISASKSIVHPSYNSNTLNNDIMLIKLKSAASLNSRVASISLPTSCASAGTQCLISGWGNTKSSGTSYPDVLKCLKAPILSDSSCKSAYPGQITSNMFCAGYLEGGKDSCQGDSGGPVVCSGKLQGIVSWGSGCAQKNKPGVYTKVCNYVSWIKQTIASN
How it was run: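 Bovine trypsin was held as stock in 50 mM Tris-HCl, pH 7.4, 150 mM NaCl, 0.1% PEG8000, 0.02% Tween80. The assay used 2.5 ng/ml enzyme with 80 μM S-2222 (in-well) at 37 °C, pH 7.4. Percent inhibition was calculated from the ratio of activity with versus without test compound.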

T1 sequence (P03951 388-625 limits assumed): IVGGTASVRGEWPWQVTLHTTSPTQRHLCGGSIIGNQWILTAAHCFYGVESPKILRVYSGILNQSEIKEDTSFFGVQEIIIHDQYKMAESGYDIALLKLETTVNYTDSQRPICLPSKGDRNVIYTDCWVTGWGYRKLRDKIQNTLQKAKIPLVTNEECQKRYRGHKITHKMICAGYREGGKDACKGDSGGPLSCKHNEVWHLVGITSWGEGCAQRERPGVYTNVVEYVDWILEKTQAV
T1 sequence (P03951 19-387 partner limits assumed): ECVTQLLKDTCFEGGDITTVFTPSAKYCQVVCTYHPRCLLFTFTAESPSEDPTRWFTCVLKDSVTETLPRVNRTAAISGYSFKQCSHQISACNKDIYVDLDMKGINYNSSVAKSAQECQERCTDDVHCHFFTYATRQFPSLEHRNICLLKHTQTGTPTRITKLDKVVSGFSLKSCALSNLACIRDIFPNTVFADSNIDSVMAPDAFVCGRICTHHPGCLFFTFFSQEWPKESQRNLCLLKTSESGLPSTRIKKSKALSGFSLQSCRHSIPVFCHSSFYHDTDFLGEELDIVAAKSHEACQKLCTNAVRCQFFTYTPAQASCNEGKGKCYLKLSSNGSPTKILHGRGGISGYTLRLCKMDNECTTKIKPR
hFXIa–DEGR, sequence (P03951 388-625 limits assumed): as the sequence (P03951 388-625 limits assumed) above
hFXIa–DEGR, sequence (P03951 19-387 partner limits assumed): as the sequence (P03951 19-387 partner limits assumed) above

Row | selectivity for hFXIa over FXa and trypsin (hFXIa [1]) [fold] | concentration at which FXa is inhibited (FXa) [µM] | concentration at which trypsin is inhibited (trypsin) [µM] | Structure (SMILES) | other results
1 | – | – | – | O=c1[nH]c(-c2ccc(OS(=O)(=O)[O-])cc2)nc2ccccc12.[Na+] [Inhibitor 2S] | fold higher KD than the next compound (hFXIa–DEGR; 2S vs 18S, 18S vs 19S): ~ 3.2 fold
2 | – | – | – | O=c1c2ccccc2nc(-c2ccc(OS(=O)(=O)[O-])cc2)n1CCCCCn1c(-c2ccc(OS(=O)(=O)[O-])cc2)nc2ccccc2c1=O.[Na+].[Na+] [Inhibitor 11S] | increase in potency as compared to the monomeric fragment (hFXIa [1]; IC50 ratio vs monomer 2S): ~ 7 fold
3 | – | – | – | O=c1c2ccccc2nc(-c2ccc(OS(=O)(=O)[O-])cc2)n1CCCCCCCCCn1c(-c2ccc(OS(=O)(=O)[O-])cc2)nc2ccccc2c1=O.[Na+].[Na+] [Inhibitor 19S] | n (Hill coefficient) (hFXIa–DEGR; 250 nM FXIa–DEGR, pH 7.4, 37 °C): 5.0±0.4; mechanism of inhibition (hFXIa [2]; KM invariant, VMAX decreased): non-competitive; VMAX (hFXIa [2]; at 120 μM inhibitor, pH 7.4, 37 °C): 9.7±0.37 mAU/min; sedimentation coefficient s of hFXIa–inhibitor complex (hFXIa [3]): 6.6 S
4 | > 25 | > 200 | > 200 | O=c1c2ccccc2nc(-c2ccc(OS(=O)(=O)[O-])cc2)n1CCCCCCCCCCn1c(-c2ccc(OS(=O)(=O)[O-])cc2)nc2ccccc2c1=O.[Na+].[Na+] [Inhibitor 20S] | –
5 | > 25 | > 200 | > 200 | O=c1c2ccccc2nc(-c2ccc(OS(=O)(=O)[O-])cc2)n1CCCCCCCCCCCn1c(-c2ccc(OS(=O)(=O)[O-])cc2)nc2ccccc2c1=O.[Na+].[Na+] [Inhibitor 21S] | –
